pIC50, pKd: −log10 of the molar value.
What was measured:
[1] = target: T1, lipopolysaccharide-responsive beige-like anchor protein (LRBA) (Homo sapiens, UniProt P50851); experiment: ITC with purified LRBA PH domain; type: binding
Target sequence in this assay (P50851 2073-2489 limits assumed): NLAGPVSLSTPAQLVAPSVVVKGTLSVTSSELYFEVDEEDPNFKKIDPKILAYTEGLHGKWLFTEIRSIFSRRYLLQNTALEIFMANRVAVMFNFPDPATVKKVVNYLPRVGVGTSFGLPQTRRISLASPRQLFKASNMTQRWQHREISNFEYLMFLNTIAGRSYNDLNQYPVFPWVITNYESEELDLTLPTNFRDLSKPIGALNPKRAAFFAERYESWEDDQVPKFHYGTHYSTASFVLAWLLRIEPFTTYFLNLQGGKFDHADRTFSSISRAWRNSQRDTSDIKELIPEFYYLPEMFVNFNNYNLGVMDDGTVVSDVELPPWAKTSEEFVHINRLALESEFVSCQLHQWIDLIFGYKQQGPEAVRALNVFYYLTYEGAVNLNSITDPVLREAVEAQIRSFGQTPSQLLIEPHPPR

[2] = target: T1, lipopolysaccharide-responsive beige-like anchor protein (LRBA); experiment: Nluc complementation with purified LRBA PH; type: cell-based
How it was run: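 HEK293T cells were transfected with three plasmids and treated with test compound in DMEM assay medium at 250.00, 100.00, 33.30, 10.00, 3.33, 1.00, 0.33, 0.10, 0.03 and 0.01 μM. Inhibition of the CTLA4–LRBA interaction was read as the Nluc/Firefly luciferase ratio by dual-luciferase assay. In the cell-free format, Flag-purified Sm-LRBA PH was preincubated with compound for 2 h at 25 °C. Myc-purified CTLA4 CT-Lg was then added for 18 h at 25 °C.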
Target sequence in this assay (P50851 2073-2489): as the sequence (P50851 2073-2489 limits assumed) above
Target sequence in this assay (P16410 36-223, further chain): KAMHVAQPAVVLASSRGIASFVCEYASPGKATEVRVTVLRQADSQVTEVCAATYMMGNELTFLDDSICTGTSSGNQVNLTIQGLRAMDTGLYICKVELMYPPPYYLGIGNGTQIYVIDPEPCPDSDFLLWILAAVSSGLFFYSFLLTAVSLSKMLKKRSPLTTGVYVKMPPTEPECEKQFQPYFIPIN

| pKd [1] | pIC50 [2] | SMILES |
| --- | --- | --- |
| 4.71 |  | c1ccc2ncc(-c3ccnc(N4CCNCC4)n3)cc2c1 [LC427, 3-(2-(piperazin-1-yl)pyrimidin-4-yl) quinoline] |
|  | 6.47 | NCC1CCN(c2nccc(-c3ccc4ccccc4c3)n2)CC1 [WAY-262611] |

Reference: publication PMC12815959 (Nature Communications, 2025)
